Screening data: PubChem BioAssay, Sanford-Burnham Center for Chemical Genomics
FAS-TE inh – FAS thioesterase (human) inhibition; AID 602261; recombinant FAS-TE, OMFH fluorogenic substrate, fluorescence endpoint; P49327; 360,000 compounds, 0.67% hits; inhibition, % at 15 µM;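 active = compounds whose normalised, plate-corrected inhibition of enzyme fluorescence in the single-dose primary screen is 50% or more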;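 note: 0% = DMSO with enzyme and 100% = substrate without enzyme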
SUMO1 PPI mod – modulators of human SUMO1-mediated protein-protein interactions; P63165; 360,000 compounds, 0.33% hits; inhibition, % at 20 µM; SUMO1 binding to a labelled peptide, TR-FRET, 1 h; in the data active = inhibition above about 37%
Target sequence (P63165 whole entry, looked up): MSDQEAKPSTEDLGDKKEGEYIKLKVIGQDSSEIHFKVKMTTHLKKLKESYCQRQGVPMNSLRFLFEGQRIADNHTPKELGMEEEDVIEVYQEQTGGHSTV
STEP inh – STEP (human) phosphatase inhibition. P54829. recombinant STEP, OMFP fluorogenic substrate, fluorescence. inhibition, % at 20 µM. 360,000 compounds, 0.25% hits;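 active = inhibition at 20 µM, scaled per plate between control wells, above about 37%, limit read from the data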;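 note: 0% = DMSO with enzyme and substrate and 100% = substrate only without enzyme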
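System: STEP (striatal-enriched tyrosine phosphatase) enzyme, cell-free; medium: Bis-Tris pH 6.0 buffer with DTT, detergent; dosing: 20 µM, 1% DMSO; times: reaction 20 min, ambient temperature; detection: fluorescence, 480/540 nm; read-out basis: normalized % inhibition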
Scp-1 inhibitor – Scp-1 (human) phosphatase inhibition; Q9GZU7; Recombinant Scp1, phosphopeptide, malachite green phosphate absorbance; inhibition, % at 20 µM; 340,000 compounds, 0.88% hits; AID 493091;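 active = inhibition above about 50% at 20 µM, limit read from the data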;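 note: plate controls were DMSO wells with enzyme for no effect and wells lacking enzyme for full effect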
Target sequence (Q9GZU7 76-261 limits assumed): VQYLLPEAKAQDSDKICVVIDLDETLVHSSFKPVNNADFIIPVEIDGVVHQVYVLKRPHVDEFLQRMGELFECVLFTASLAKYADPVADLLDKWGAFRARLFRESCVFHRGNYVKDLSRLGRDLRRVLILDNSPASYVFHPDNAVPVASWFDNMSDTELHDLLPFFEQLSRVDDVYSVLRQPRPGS
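assay system = SCP-1 phosphatase catalytic domain, residues 76-261 | buffer or medium = 50 mM Tris acetate pH 5.5, 0.005% Tween-20, 10 mM MgCl2 | incubation = enzyme reaction 45 min at room temperature, colour 5 min, stabilisation 30 min | signal = Phosphate-binding colour reagent, absorbance read at 630 nm | measure = % inhibition at 20 µM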
LMPTP inh – LMPTP (human) inhibition; 360,000 compounds, 0.22% hits; recombinant LMPTP-A, OMFP fluorogenic substrate, fluorescence intensity; inhibition, % at 20 µM;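 active = compounds that cut the enzyme signal by at least half of the control window in the single-dose screen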;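 note: plate controls were DMSO wells with enzyme plus substrate for no effect and substrate without enzyme for full effect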
Target sequence (P24666 whole entry, looked up): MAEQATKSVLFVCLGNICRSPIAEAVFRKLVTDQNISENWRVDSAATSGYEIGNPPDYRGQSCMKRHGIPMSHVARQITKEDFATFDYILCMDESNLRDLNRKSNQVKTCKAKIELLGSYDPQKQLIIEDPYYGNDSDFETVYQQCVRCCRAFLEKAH
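Buffer or medium: Bis-Tris pH 6.0, DTT, detergent; Assay system: LMPTP-A enzyme; Quantity: 0.625 nM enzyme; Detection: endpoint fluorescence intensity; Times: 50 min dark incubation at room temperature; Controls: substrate-only low control, DMSO enzyme-plus-substrate high control; Doses: single 20 µM dose; Read-out: percent inhibition versus substrate-only and uninhibited controls; Reagent: 400 µM OMFP.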
FAS-TE conf – FAS thioesterase (human) inhibition, confirmation. recombinant FAS-TE, OMFH fluorogenic substrate, fluorescence. shares compounds with FAS-TE inh. inhibition, % at 15 µM. 2,300 compounds, 45% hits;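 active = compounds inhibiting the enzyme by at least 50% at 15 µM in any one of the replicates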;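 note: 0% = enzyme with DMSO only and 100% = wells lacking enzyme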
* = called active by the depositor. Only some compounds are listed: those with a hit (about 1.9% of all), similar ones and a draw of the others.

How did CC(C)[C@H](NC(=O)[C@@H]1Cc2c([nH]c3ccccc23)C2c3ccccc3C(=O)N21)C(=O)N1CCC[C@@H]1C(=O)O (some centres not stated) do in these assays?
FAS-TE inh: -5; SUMO1 PPI mod: 13; STEP inh: -1; Scp-1 inhibitor: 1; LMPTP inh: -1

How did CCOC(=O)N(C)c1c(CC)nc2c(OCc3ccccc3)cccn12 do in these assays?
FAS-TE inh: -5; SUMO1 PPI mod: 1; STEP inh: 0; LMPTP inh: -1

Results for O=C1CN(C(=O)c2cc([N+](=O)[O-])ccc2Cl)C(c2ccc(F)cc2)c2cc(F)ccc2N1 (configuration not stated) ?
FAS-TE inh: 75*; SUMO1 PPI mod: -21; STEP inh: -5; Scp-1 inhibitor: -4; LMPTP inh: 0; FAS-TE conf: 41

What do the screens show for `CC(=O)NCCNC(=O)C1(C)Cc2c(-c3ccc(NC(C)=O)cc3)ccnc2O1` (configuration not stated)?
FAS-TE inh: -10; SUMO1 PPI mod: 1; STEP inh: -2; LMPTP inh: 0

How did Nc1[nH]c(C(=O)c2ccccc2)c(-c2ccncc2)c1C(=O)NC1CC1 do in these assays?
FAS-TE inh: -8; SUMO1 PPI mod: -16; LMPTP inh: 0

How did COc1ccc2[nH]c(=O)c(CN(Cc3cccs3)C(=S)Nc3cccc(C)c3)cc2c1 do in these assays?
FAS-TE inh: 72*; SUMO1 PPI mod: 3; STEP inh: -1; Scp-1 inhibitor: -1; LMPTP inh: 1; FAS-TE conf: 7

How did NC(Cc1ccc(C(F)(F)F)cc1)c1csc(Nc2ccc(C(=O)NCc3ccco3)cn2)n1 (configuration not stated) do in these assays?
FAS-TE inh: 3; SUMO1 PPI mod: -66; STEP inh: 0; LMPTP inh: 4

What do the screens show for `O=C(NNc1nc(-c2ccccc2)c2cc(Br)ccc2n1)c1ccc(S(=O)(=O)N2CCCCC2)cc1`?
FAS-TE inh: 74*; SUMO1 PPI mod: 6; STEP inh: 0; Scp-1 inhibitor: 18; LMPTP inh: 2; FAS-TE conf: 21

How did COc1ccc(-c2cc(C(=O)Nc3cc(S(=O)(=O)N4CCOCC4)ccc3N3CCOCC3)c3ccccc3n2)cc1 do in these assays?
FAS-TE inh: 82*; SUMO1 PPI mod: 0; STEP inh: 2; Scp-1 inhibitor: 2; LMPTP inh: 2; FAS-TE conf: 28

Results for S=C(NCCCCN(Cc1ccc(Cl)cc1)c1ccc(Br)cn1)NCCCc1cnc[nH]1 ?
FAS-TE inh: -116; SUMO1 PPI mod: -21; STEP inh: 8; LMPTP inh: -4

How did COc1ccc2c(c1)c(=O)oc1c(C)c(OCC(=O)N3CCc4ccccc4C3)ccc12 do in these assays?
FAS-TE inh: 19; SUMO1 PPI mod: 2; STEP inh: -2; Scp-1 inhibitor: -3; LMPTP inh: 1

How did Cc1cccc([C@@H]2[C@@H]3C(=O)N(Cc4ccccc4)C(=O)[C@@H]3[C@]3(CC(C)C)C(=O)N(c4cccc(Cl)c4)C(=O)N23)c1 do in these assays?
FAS-TE inh: 72*; SUMO1 PPI mod: -1; STEP inh: 2; Scp-1 inhibitor: -14; LMPTP inh: 2; FAS-TE conf: 27

How did COC(=O)[C@@H](c1ccccc1)N(C)S(=O)(=O)c1cccc(S(=O)(=O)N(C)[C@@H](C(=O)OC)c2ccccc2)c1 do in these assays?
FAS-TE inh: 53*; SUMO1 PPI mod: -8; STEP inh: 1; Scp-1 inhibitor: -17; LMPTP inh: 5; FAS-TE conf: 32

What do the screens show for `CCCSc1cc(NCCOC(=O)CCC)c([N+](=O)[O-])c2nonc12`?
FAS-TE inh: 51*; SUMO1 PPI mod: -22; STEP inh: 0; Scp-1 inhibitor: -10; LMPTP inh: 0; FAS-TE conf: 58*

What do the screens show for `O=C(Nc1cc(S(=O)(=O)N2CCOCC2)ccc1N1CCCC1)c1ccc2c(c1)S(=O)(=O)c1ccccc1C2=O`?
FAS-TE inh: 79*; SUMO1 PPI mod: -26; STEP inh: 10; Scp-1 inhibitor: -9; LMPTP inh: 4; FAS-TE conf: 20

What do the screens show for `Cc1ccc(NC(=O)CN2C(=O)S/C(=C\c3cc(C)n(-c4cccc(C(=O)O)c4)c3C)C2=O)cc1`?
FAS-TE inh: 2; SUMO1 PPI mod: -12; STEP inh: -1; Scp-1 inhibitor: -10; LMPTP inh: 1

How did Cc1sc(NC(=O)c2ccco2)c(C(Nc2ccccn2)c2ccccc2)c1C (configuration not stated) do in these assays?
FAS-TE inh: 60*; SUMO1 PPI mod: -1; STEP inh: 1; Scp-1 inhibitor: 0; LMPTP inh: 2; FAS-TE conf: 15

What do the screens show for `O=S(=O)(Nc1ccc(-c2csc(-c3ccccc3)n2)cc1)c1ccc(F)cc1`?
FAS-TE inh: 58*; SUMO1 PPI mod: -1; STEP inh: -6; Scp-1 inhibitor: -18; LMPTP inh: 4; FAS-TE conf: 1

How did O=C(O)C1=CCC(c2ccc(Cl)c(Cl)c2)N(S(=O)(=O)c2ccc(F)cc2)C1c1cccc(F)c1 (configuration not stated) do in these assays?
SUMO1 PPI mod: 13; LMPTP inh: 0

Results for O=C(COC(=O)c1ccc(Cl)c([N+](=O)[O-])c1)NC1CCCC1 ?
FAS-TE inh: 74*; SUMO1 PPI mod: -27; STEP inh: -3; Scp-1 inhibitor: 3; LMPTP inh: -1; FAS-TE conf: 65*

What do the screens show for `CC(C)c1ccc(C(=O)N2CCCCC2c2cc(C(=O)NCc3cccnc3)no2)cc1` (configuration not stated)?
FAS-TE inh: -3; SUMO1 PPI mod: -1; STEP inh: 0; LMPTP inh: 0

How did CCNC(=O)c1ccccc1NC(=O)C1CC(=O)N(C(C)C)C1 (configuration not stated) do in these assays?
FAS-TE inh: -6; SUMO1 PPI mod: 5; STEP inh: -2; Scp-1 inhibitor: -5; LMPTP inh: -4

How did CCN(CC)S(=O)(=O)c1ccc(N2CCCC2)c(NC(=O)c2ccc(N3CCCC3=O)cc2)c1 do in these assays?
FAS-TE inh: 0; SUMO1 PPI mod: -9; STEP inh: -1; Scp-1 inhibitor: -3; LMPTP inh: -9

How did O=[N+]([O-])c1ccc(S(=O)(=O)Nc2ccc(-c3ccccc3)cc2)cc1 do in these assays?
FAS-TE inh: 70*; SUMO1 PPI mod: -30; STEP inh: -3; LMPTP inh: 2; FAS-TE conf: 70*

How did CN(C(=O)c1cccc(NC(=O)Cc2ccc(NC(=O)C3CCN(S(=O)(=O)c4cccc([N+](=O)[O-])c4)CC3)cc2)c1)C1CCC1 do in these assays?
FAS-TE inh: 2; SUMO1 PPI mod: -11; STEP inh: -3; Scp-1 inhibitor: -8; LMPTP inh: 0
